Myeloid diff 2: myeloid differentiation induction | ER-HoxA9 myeloid progenitors, lysozyme-GFP differentiation, flow cytometry | calls only at 10 µM | 360,000 compounds, 1% hits | AID 624256;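 active means normalized GFP-positive differentiation at or above the plate's own cutoff, the solvent-only control mean plus 3 SD; inconclusive means no clear call, values can overlap the other calls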;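 further: cells exposed to compound for four days before flow analysis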
Pemphigus Ab inh: inhibitors of pemphigus antibody binding to human desmoglein-3; P32926; DSG3-coupled beads, scFv-anti-DSG3-GFP binding, flow cytometry; active compounds read low; binding (percent of control), % at 10 µM; 310,000 compounds, 0.48% hits; AID 588358;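 active means binding more than 3 SD below its plate's average and above zero; inconclusive means below that plate limit but binding exactly zero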;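 further: hits lower antibody fragment binding to DSG3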
Target sequence (P32926 whole entry, looked up, the tested form may be a part): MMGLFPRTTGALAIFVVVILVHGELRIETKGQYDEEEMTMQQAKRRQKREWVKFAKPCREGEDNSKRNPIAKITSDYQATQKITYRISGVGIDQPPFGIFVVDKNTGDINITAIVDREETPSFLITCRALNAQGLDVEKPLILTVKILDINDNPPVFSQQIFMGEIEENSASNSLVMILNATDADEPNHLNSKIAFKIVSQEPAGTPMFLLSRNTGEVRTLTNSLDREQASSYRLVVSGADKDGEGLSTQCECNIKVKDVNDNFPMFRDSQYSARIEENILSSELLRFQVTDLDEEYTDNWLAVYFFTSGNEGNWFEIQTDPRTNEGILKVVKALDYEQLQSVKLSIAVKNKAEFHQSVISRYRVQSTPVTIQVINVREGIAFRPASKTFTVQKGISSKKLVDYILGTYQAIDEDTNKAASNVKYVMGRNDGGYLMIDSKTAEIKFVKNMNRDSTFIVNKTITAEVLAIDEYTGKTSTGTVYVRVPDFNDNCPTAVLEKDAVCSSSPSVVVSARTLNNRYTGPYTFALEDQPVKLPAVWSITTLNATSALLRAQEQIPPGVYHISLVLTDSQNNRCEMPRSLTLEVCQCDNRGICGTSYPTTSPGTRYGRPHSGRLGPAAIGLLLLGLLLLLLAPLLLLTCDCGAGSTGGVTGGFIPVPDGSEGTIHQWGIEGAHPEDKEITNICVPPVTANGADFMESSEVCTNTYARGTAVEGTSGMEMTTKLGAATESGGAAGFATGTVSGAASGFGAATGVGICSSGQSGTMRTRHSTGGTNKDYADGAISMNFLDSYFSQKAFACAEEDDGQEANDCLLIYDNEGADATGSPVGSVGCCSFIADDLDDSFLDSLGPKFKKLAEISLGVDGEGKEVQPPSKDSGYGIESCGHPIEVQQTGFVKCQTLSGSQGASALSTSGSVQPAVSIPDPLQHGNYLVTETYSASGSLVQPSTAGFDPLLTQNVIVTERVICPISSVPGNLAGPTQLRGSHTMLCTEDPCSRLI
T cell HTS: modulates CD8 T cell binding to vesicles; 2C CD8+ T cell-vesicle binding, flow cytometry; active compounds read low; response (vesicle binding), % at 7 µM; 330,000 compounds, 0.068% hits;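 active means response, share of CD8 T cells binding vesicles, and their 90th percentile fluorescence all below set limits, cut at about 80% in these data, passing the limit was not always enough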;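 further: values below 100% mean blocked vesicle binding to the CD8+ T cells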
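Assay system – 2C mouse CD8+ T cells · Also added – QL9-loaded Drosophila micro-vesicles · Timing – Cell–vesicle co-incubation 1.5 h at 37 °C, staining 20 min on ice · Signal – flow cytometry of vesicle-bound cells · Measure – percent CD8+ FL2 mean versus row control · Controls – Peptide-free naked vesicles (low) and QL9 vesicles with 0.7% DMSO vehicle (high)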
Vif imaging: HIV Vif inhibition. HEK293T cells, Vif self-association by quenched fluorescence, imaging, 24 h. inhibition, % at 7.49 µM. 340,000 compounds, 0.35% hits. AID 602346; in the data active means inhibition above about 50%, passing the limit was not always enough; inconclusive means no clear call, values can overlap the other calls; inactive means below about 31%
Starred values were filed as active, the others as inactive; i = inactive; u = inconclusive; x = no result given; + = active, no number; ! = a repeat was not active. Sampled rows, rich in hits. Any-hit rate of the full collection: about 1.7%.

SMILES	Myeloid diff 2	Pemphigus Ab inh	T cell HTS	Vif imaging
Cc1ccccc1N1C(=O)c2cccc3c(N(C)CCO)ccc(c23)C1=O	i	136	i	i
Cc1cccc(NC(=O)c2ncn3c2C(=O)N[C@H](C)C3)c1	i	x	x	-2
CC(=O)Nc1ccc(S(=O)(=O)NCc2ccc3c(c2)cc(C)n3C)cc1	i	80*	522	8
COc1cc(/C=C2/C(=N)N3OC(C)=CC3=NC2=O)ccc1OC(=O)c1ccco1	i	61*	138	29
CCc1nnc(NC(=O)CSc2nnc3c(n2)[nH]c2ccccc23)s1	i	32*	230	-1
Cc1ccc(-c2nc(NC(=O)CSc3cc(C)c4ccccc4n3)ns2)cc1	i	-0.3*	145	20
CN(C)CCNC(=O)c1sc2nc(-c3ccccc3)cc(C(F)(F)F)c2c1N	+	103	166	-4
NNC(=O)c1cccc(COc2cccc(Br)c2)c1	i	101	457	8
COc1ccc(C2CC(=O)C=C3c4ccc(OC)cc4CCC32)cc1 (configuration not stated)	i	84*	x	-2
CCOc1ccc2nc(NCCNC(=O)Nc3ccccc3)c(C#N)cc2c1	i	95	404	57*
COc1ccccc1CCc1nnc(CCC(=O)NCC(C)Oc2cccnc2)o1 (configuration not stated)	i	108	498	-2
CCCn1c(CNS(=O)(=O)c2ccc(C)cc2)nc2ccccc21	i	66*	520	2
Cc1cc(C)cc(N2C(N)=NC(N)=NC2c2cccc(Cl)c2)c1 (configuration not stated)	i	97	208	3
CCCCSc1nnc(-c2ccc(NC(=O)CCc3ccccc3)cc2)n1C	i	-28*	361	-10
C=CCOC(=O)C1=C[C@@H](c2ccc(Br)cc2)C[C@@H](OCCCCO)O1	i	98	457	51*
CCOC(=O)C1(Cc2cccc(F)c2)CCN(Cc2nc(CC)[nH]c2C)CC1	+	125	234	85*
CCc1ccc(C(O)c2ncc(-c3cccc(OC)c3)[nH]2)cc1 (configuration not stated)	i	x	x	x
CCC1CCCCN1Cc1ccc(OC)c(OC)c1 (configuration not stated)	i	102	276	-6
Cc1ccc2c(CC(=O)NCc3ccco3)coc2c1C	+	114	234	-6
Cc1cccnc1NC(=O)c1ccc([N+](=O)[O-])o1	i	97	300	4
Cc1nonc1OCCNc1ccc([N+](=O)[O-])cc1[N+](=O)[O-]	i	101	213	-1
COC(=O)[C@@]1(Cc2ccc(OC)cc2)[C@@H]2C(=CC(=O)[C@H]2CC(=O)C(=O)N2CCCC2)CN1C(=O)c1ccccc1	+	102	331	-1
O=C(OCC1CCC=CO1)C1CCC=CO1 (configuration not stated)	i	95	x	11
COc1cc(OC)c(NS(=O)(=O)c2cc(C(=O)NCCCN3CCOCC3)ccc2C)cc1Cl	i	105	x	x
COc1ccc(/C=N\Nc2ccccn2)c(OC)c1	i	102	191	-4
SMILES	Myeloid diff 2	Pemphigus Ab inh	T cell HTS	Vif imaging
C[C@@H]1CN([C@@H](C)CO)C(=O)CCCn2nncc2CO[C@@H]1CN(C)S(=O)(=O)c1ccccc1	i	x	x	x
CCOC(=O)N1CCC(NC(=O)c2cc3c(-c4ccc(Cl)cc4)nn(C)c3s2)CC1	i	91*	261	-5
C/C(=N\Nc1ccc(S(N)(=O)=O)cc1[N+](=O)[O-])c1ccccc1O	i	72*	165	u
Nc1nc(C(c2ccccc2)c2ccccc2)cs1	+	x	212	-7
COc1ccc(-n2c(C)cc(/C=C3/SC(=S)N(C)C3=O)c2C)cc1	+	105	320	7
C=CCOC(=O)C1=C[C@@H](c2ccc(C(F)(F)F)cc2)C[C@@H](OCCCCO)O1	i	97	x	20
Cc1ccc(C(=O)Nc2cccc(C(F)(F)F)c2)cc1Nc1cncnc1	+!	114	390	1
CCOC(=O)C1=C(CCc2ccccc2)NC(=O)NC1c1ccc(Br)cc1 (configuration not stated)	i	104	134	-6
CCOc1cc(CN2CCN(c3ncccn3)CC2)ccc1OC	i	84*	172	-12
CCCCn1nc2cc(C(=O)NCCc3cccs3)ccc2c1OCC	i	104	309	5
Cc1cc(C)cc(N(CC(=O)NC2CC3CCC2C3)S(C)(=O)=O)c1 (configuration not stated)	i	98	180	1
COc1ccccc1-c1ccc([C@@H]2C[C@H]3[C@H](CON3C)CN2C(=O)c2ccc(-c3ccccc3)cc2)cc1	i	100	x	x
N#C/C(=C/c1ccc(O)c(O)c1)c1nc2ccccc2[nH]1	+	96	408	3
COc1ccc(C(=O)N2CCOCC2c2cc(C(=O)NCc3ccccc3)no2)cc1 (configuration not stated)	i	x	x	0
CCOC(=O)C1=CN(Cc2ccco2)S(=O)(=O)N(C)C1c1ccc(F)c(Cl)c1 (configuration not stated)	i	102	x	-10
Cn1c(C(=O)NN)cc2cc(OCc3ccccc3)ccc21	+	100	497	4
CCOc1ccc(-c2cc(C(=O)NCCCn3ccnc3)c3cc(Br)ccc3n2)cc1	i	x	271	61*
CCCc1nc2c(C)cc(Br)cn2c1Cc1cccc(F)c1	i	x	x	x
Cc1ccccc1NC(=S)c1ccc2ccccc2n1	i	79*	613	0
CC(=O)Nc1ccc(NC(=S)NC(=O)c2ccc(-c3ccccc3)cc2)cc1	i	71*	285	-3
Cc1cc(C(=O)N/N=C\c2cc(C(C)(C)C)ccc2O)n[nH]1	+	108	227	19
CCOc1ccccc1NC(=O)/C(C#N)=C/c1c(C)nn(-c2ccc(F)cc2)c1Cl	i	89	321	-44
COc1ccc(C2=Nn3c(nnc3-c3ccc(OC)cc3)SC2)cc1	i	101	807	66*
COc1ccc(-c2cc(C(=O)Nc3cnn(Cc4ccccc4C)c3)no2)cc1OC	i	99	494	86*
COc1cc2c(cc1OC)C1=CC(=O)C(=O)N1C(C)(C)C2	+	128	199	3
SMILES	Myeloid diff 2	Pemphigus Ab inh	T cell HTS	Vif imaging
COc1ccc(C(C)C)cc1-c1cccc2nncn12	i	x	x	0
O=C(NC12CC3CC(CC(C3)C1)C2)c1ccc([N+](=O)[O-])o1	i	110	514	0
Cc1cc(/C=C2\SC(=S)N(Cc3ccco3)C2=O)c(C)n1-c1ccccc1	+	119	272	-2
COc1ccc(Br)cc1C(=O)Nc1ccc(N2CCCC2)cc1	i	96	410	143*
Cc1c(C(=O)Nc2ccc(OCc3ccccc3)cc2)cccc1[N+](=O)[O-]	i	39*	452	u
CC(=O)c1sc(NC(=O)CCc2ccccc2)nc1C	i	98	x	1
CCCN1CCC(=O)N([C@H](CSc2ccc(OC)cc2)Cc2ccccc2)CC1	+	110	x	-8

Screening data (PubChem)
